These results are taken from ChEMBL document CHEMBL1152488, “Synthesis and evaluation of pyrido[1,2-a]pyrimidines as inhibitors of nitric oxide synthases” (Eur J Med Chem, 2009).

The target of test [1] is Nitric oxide synthase, inducible (Homo sapiens) (UniProt P35228). In words: Inhibition of human iNOS expressed in insect Sf9 cells assessed as residual activity at 100 uM by Griess assay relative to control. In short, it runs like this:
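Human iNOS made in Sf9 cells, incubated at 37 °C for 20 min in 50 mM triethanolamine pH 7.5 with 1 mM Mg2+, FAD/FMN 5 µM each, 0.5 mM NADPH, 10 µM H4B, CaM and 1 mM L-arginine. Compound 100 µM final. NADPH cleared with lactate dehydrogenase/pyruvate before Griess reaction (543 nm). Residual activity relative to 1% DMSO control; mean of 5 experiments.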
(Griess reagent forms a coloured azo dye with nitrite.)

The target in test [2] is T1, Nitric oxide synthase 3 (Homo sapiens) (UniProt P29474).
T1 sequence (whole entry): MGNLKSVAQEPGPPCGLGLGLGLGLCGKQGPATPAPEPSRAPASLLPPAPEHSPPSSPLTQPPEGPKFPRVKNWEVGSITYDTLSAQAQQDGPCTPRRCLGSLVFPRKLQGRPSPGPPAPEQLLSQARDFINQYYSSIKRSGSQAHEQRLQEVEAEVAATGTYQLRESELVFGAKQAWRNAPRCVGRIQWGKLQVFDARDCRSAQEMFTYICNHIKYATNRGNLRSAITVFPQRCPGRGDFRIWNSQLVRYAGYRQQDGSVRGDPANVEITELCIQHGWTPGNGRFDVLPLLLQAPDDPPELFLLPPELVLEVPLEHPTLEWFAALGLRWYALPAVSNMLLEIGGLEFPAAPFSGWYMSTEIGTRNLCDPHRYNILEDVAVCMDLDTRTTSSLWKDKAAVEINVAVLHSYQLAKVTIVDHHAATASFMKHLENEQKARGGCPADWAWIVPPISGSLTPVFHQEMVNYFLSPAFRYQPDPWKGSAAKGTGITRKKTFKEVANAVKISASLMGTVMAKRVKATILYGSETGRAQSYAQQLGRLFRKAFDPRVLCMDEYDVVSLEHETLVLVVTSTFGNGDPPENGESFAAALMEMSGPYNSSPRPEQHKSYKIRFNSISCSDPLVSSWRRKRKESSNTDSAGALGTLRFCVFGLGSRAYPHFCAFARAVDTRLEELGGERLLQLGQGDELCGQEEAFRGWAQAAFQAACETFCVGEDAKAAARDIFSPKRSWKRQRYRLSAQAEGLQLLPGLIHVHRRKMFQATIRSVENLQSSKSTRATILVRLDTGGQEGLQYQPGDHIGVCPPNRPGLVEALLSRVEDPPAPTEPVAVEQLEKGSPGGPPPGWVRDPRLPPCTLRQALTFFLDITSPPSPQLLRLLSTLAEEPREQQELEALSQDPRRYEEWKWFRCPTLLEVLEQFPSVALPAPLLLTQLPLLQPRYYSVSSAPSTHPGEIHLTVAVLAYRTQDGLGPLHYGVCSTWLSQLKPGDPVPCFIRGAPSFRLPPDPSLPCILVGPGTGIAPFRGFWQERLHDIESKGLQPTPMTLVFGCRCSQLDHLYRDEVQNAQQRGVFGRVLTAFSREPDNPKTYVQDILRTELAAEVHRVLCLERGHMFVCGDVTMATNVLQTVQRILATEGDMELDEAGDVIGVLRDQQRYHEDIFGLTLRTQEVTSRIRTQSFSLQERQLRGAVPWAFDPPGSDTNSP
The test can be described thus: Inhibition of human eNOS assessed as residual activity at 100 uM by Griess assay relative to control. In short, it runs like this: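 Human eNOS expressed in Pichia pastoris. Incubated 20 min at 37 °C in triethanolamine pH 7.5 with 0.5 mM Ca2+, CaM, H4B 10 µM, FAD/FMN 5 µM, NADPH 0.5 mM, L-arginine 1 mM and compound at 100 µM final. Nitrite read by Griess (543 nm) after LDH/pyruvate NADPH removal; % of 1% DMSO control from 5 experiments.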

Each structure is given as a SMILES string.

Nitric oxide synthase, inducible (Homo sapiens), sequence (P35228 whole entry): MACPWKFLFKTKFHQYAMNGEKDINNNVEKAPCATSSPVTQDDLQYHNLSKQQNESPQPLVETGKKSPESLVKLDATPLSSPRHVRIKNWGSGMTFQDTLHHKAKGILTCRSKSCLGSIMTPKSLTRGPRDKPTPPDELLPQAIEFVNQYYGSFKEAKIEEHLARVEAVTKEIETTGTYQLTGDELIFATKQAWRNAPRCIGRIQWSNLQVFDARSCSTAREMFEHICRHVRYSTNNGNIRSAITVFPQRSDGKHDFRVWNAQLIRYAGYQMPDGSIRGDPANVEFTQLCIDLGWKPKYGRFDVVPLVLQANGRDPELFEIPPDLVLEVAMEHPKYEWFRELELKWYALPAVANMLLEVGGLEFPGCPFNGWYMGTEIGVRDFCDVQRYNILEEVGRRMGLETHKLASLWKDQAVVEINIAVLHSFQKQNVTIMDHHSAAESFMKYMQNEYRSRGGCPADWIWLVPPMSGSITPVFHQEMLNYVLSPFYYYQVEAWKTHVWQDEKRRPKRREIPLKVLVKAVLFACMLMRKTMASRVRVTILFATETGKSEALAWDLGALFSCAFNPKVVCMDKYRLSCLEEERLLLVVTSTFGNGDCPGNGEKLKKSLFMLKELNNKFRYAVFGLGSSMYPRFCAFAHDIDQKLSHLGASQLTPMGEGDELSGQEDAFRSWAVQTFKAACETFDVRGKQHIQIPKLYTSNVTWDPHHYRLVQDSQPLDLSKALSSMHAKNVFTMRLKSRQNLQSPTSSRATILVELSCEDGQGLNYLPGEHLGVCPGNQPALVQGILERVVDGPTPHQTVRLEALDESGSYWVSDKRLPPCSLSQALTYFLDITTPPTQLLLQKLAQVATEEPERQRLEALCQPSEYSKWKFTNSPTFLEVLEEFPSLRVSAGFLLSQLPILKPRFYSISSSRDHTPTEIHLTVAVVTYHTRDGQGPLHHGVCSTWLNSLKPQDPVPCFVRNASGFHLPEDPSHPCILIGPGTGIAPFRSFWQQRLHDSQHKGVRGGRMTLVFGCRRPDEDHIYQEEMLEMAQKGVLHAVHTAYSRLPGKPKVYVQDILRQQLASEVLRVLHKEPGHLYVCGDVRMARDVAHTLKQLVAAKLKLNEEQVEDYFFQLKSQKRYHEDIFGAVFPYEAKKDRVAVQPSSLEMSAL

Take `CC1=CC2=NCC(C(=O)c3ccc(O)cc3)CN2C=C1` (stereo not drawn): the Activity worked out at 30% in test [1] and 46% in test [2].

With `CC1=CC2=NCC(C(=O)c3ccc(OCc4ccccc4)cc3)CN2C=C1` (stereo not drawn), the Activity turned out to be 73% in test [1] and 75% in test [2].

`CC1=CC2=NCC(C(=O)c3ccc(-c4ccc(O)cc4)cc3)CN2C=C1` (stereo not drawn): the Activity in test [1] is 96%; in test [2], 86%.

For `CC1=CC2=NCC(C(=O)c3ccc(C#N)cc3)CN2C=C1` (stereo not drawn), the Activity in test [1] is 54%; in test [2] it was 75%.

As for `CC1=CC2=NCC(C(=O)c3ccc(C4CCCCC4)cc3)CN2C=C1` (stereo not drawn), the Activity in test [1] was 70%; in test [2], 42%.

Regarding `CC1=CC2=NCC(C(=O)c3ccc(C(=O)O)cc3)CN2C=C1` (stereo not drawn), the Activity was determined as 93% in test [1] and 94% in test [2].

Regarding `COc1ccc(COc2ccc(C(=O)C3CN=C4C=C(C)C=CN4C3)cc2)cc1` (stereo not drawn), the Activity in test [1] turned out to be 101%; in test [2], 46%.

For the compound `CC1=CC2=NCC(C(=O)c3ccc(-c4ccc(C(=O)O)cc4)cc3)CN2C=C1` (stereo not drawn), the Activity in test [1] was 98%; in test [2], 91%.

As for `Nc1ccccn1`, the results for the Activity in test [1] and in test [2] were 95% and 94%, respectively.

Consider `O=C(c1ccc(F)cc1)C1CN=C2C=CC=CN2C1` (stereo not drawn), for which the Activity in test [1] was found to be 67%; in test [2], 79%.

Turning to `CC1=CC2=NCC(C(=O)c3ccc(-c4ccc(F)cc4)cc3)CN2C=C1` (stereo not drawn), the Activity in test [1] turned out to be 85%; in test [2], 46%.

For the compound `Cc1ccnc(N)c1`, the values for the Activity in test [1] and in test [2] were 29% and 50%, respectively.

Consider `Cc1cccc(N)n1`, for which the Activity in test [1] worked out at 47%; in test [2], 83%.

Consider `Cc1cc(C)nc(N)c1`, for which the values for the Activity in test [1] and in test [2] were 7% and 12%, respectively.
